Shown are actives, neighbours in structure and some others; about 1.5% of the full set was active somewhere.
APJ antagonist – APJ receptor antagonism | inhibition, % at 20 µM | 330,000 tested, 0.32% active | CHO-K1 APJ beta-arrestin complementation, luminescence | P35414;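 active means inhibition above about 40% at 20 µM, limit read from the data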;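 further: cells challenged with 10 nM apelin-13 agonist together with compound; plate controls were apelin-13 plus DMSO wells for no effect and DMSO wells lacking apelin-13 for full effect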
APJ ag – APJ receptor agonism | P35414 | activation, % at 20 µM | AID 2520 | 330,000 tested, 0.11% active | CHO-K1 APJ PathHunter beta-arrestin, luminescence; 0% DMSO wells, 100% apelin;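 active means activation more than six SD over the plate average, tested at 20 µM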;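 further: 0% = DMSO alone and 100% = apelin-13 at 10 nM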
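Material: engineered CHO-K1 APJ arrestin reporter cells; amount: 1000 CHO-K1 reporter cells seeded per well; incubation: compound stimulation 90 min at 25 °C, detection 60 min; signal: luminescent beta-gal fragment complementation, chemiluminescent substrate; read-out basis: APJ agonist activity; controls: DMSO-only wells as negative, 10 nM Apelin-13 as positive control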
CXCR6 block – blocks human CXCR6 beta-arrestin recruitment; CHO-K1 PathHunter CXCR6 beta-arrestin, luminescence; 360,000 tested, 0.36% active; O00574; inhibition, % at 20 µM; AID 602244; in the data active means inhibition above about 34%, passing the limit was not always enough;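 further: antagonist mode with CXCL16 agonist at 10 nM final; 0% = 10 nM CXCL16 with DMSO and 100% = unstimulated wells without agonist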
Target sequence (O00574 whole entry, looked up): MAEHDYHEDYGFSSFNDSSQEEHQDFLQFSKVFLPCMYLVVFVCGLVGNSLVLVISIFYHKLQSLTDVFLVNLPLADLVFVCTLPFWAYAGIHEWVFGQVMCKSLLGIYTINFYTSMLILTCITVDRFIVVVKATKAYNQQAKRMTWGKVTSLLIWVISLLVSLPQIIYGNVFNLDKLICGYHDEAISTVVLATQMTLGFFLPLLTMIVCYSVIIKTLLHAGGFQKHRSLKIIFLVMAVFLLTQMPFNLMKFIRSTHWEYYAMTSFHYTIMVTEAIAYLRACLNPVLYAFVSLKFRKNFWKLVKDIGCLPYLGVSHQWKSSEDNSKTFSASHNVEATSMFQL
EBI2 block – antagonists of human EBI2 receptor; P32249; EBI2 beta-arrestin recruitment, luminescence, 7a,25-OHC stimulated; inhibition, % at 5 µM; 360,000 tested, 0.81% active; in the data active means inhibition above about 38%;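 further: enzyme fragment complementation signal reports receptor beta-arrestin coupling in cells; 0% = agonist plus DMSO wells and 100% = wells without agonist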
CCR6 antag – blocks CCL20-driven beta-arrestin recruitment at human CCR6. P51684. CHO-K1 CCR6 PathHunter beta-arrestin, luminescence, CCL20-stimulated. inhibition, % at 20 µM. 340,000 tested, 0.49% active. AID 493098;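 active means compounds whose inhibition of the agonist-driven luminescence signal at 20 µM reaches about 50%, limit read from the data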;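 further: cells stimulated with CCL20 at 14 nM final; plate controls were DMSO with CCL20 for no effect and DMSO without agonist for full effect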
EBI2 antag conf – confirmation of human EBI2 receptor antagonists; shares compounds with EBI2 block; EBI2 beta-arrestin luminescence, 7a,25-OHC antagonism; inhibition, % at 5 µM; 2,400 tested, 29% active;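 active means inhibition of at least 50%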
EBI2 agonist – activates EBI2, counter-screen for EBI2 antagonists | shares compounds with EBI2 block | AID 652000 | EBI2-expressing cells, agonist mode, luminescence, 60 min; 0% vehicle, 100% 7α,25-dihydroxycholesterol control | 2,400 tested, under 10 active | activation, % at 5 µM;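 active means activation of at least 50%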
bGal cs – counter-screen for EBI2 antagonists: E. coli beta-galactosidase inhibition | inhibition, % at 5 µM | 2,400 tested, 1% active | shares compounds with EBI2 block | purified beta-galactosidase, luminescent Galacton Star, 15 min;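 active means replicate-average signal at least 3 plate SD below neutral wells, shown as high inhibition, flagging enzyme-inhibiting false positives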;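 further: 0% = DMSO wells with enzyme and 100% = wells lacking enzyme; higher means stronger loss of beta-gal luminescence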
* marks the source's active call; other numbers are inactive results; . = no result given.

SMILES	APJ antagonist	APJ ag	CXCR6 block	EBI2 block	CCR6 antag	EBI2 antag conf	EBI2 agonist	bGal cs
CSc1ccccc1NC(=O)CSc1cccc[n+]1[O-]	4	-2	-8	-6	0	.	.	.
COc1ccc2c(c1)c1nc3ccccc3nc1n2Cc1ccc(OC(C)C)c(OC)c1	4	-5	3	26	17	.	.	.
Cc1ccc2oc(C(=O)N3CCC(O)(c4cccc(C(F)(F)F)c4)CC3)c(C)c2c1	-6	-4	0	57*	25	44	-1	-5
O=C(NCc1ccccc1)c1ccc(C2SCC(=O)N2Cc2ccccc2)cc1 (stereo not given)	8	-2	9	41*	11	36	-1	-9
O=C(Nc1nc(-c2cccs2)cs1)c1cccc(S(=O)(=O)N2CCCCCC2)c1	20	-4	6	17	12	.	.	.
CC(C)(C)CC(C)(C)c1ccc(O)c(Cc2ccc(Cl)cc2Cl)c1	.	.	-5	75*	43	42	-2	-15
Cc1nc(N(CCO)C2CCCCC2)c2nnn(Cc3ccccc3)c2n1	-4	-1	2	12	6	.	.	.
CCOC(=O)c1c(C)nc(C)c(C(=O)OCC)c1-c1cccc([N+](=O)[O-])c1	.	.	-3	59*	.	35	0	7
COc1ccc(NC(=O)C2(C)CCN2CCOc2ccccc2)cc1OC (stereo not given)	.	.	2	-7	.	.	.	.
Fc1cccc(Cc2c(-c3ccccc3)nc3c(Cl)cc(C(F)(F)F)cn23)c1	.	.	12	2	.	.	.	.
COC(=O)[C@@]1(Cc2ccc(OC)cc2)[C@H]2c3cc(C(=O)N4CCCC4)n(CCc4ccc(OC)c(Br)c4)c3C[C@H]2CN1C(=O)c1ccccc1	.	.	15	44*	.	5	-1	-13
Nc1ncc(-c2ccccc2)c(-c2ccc(OCc3ccccc3)cc2O)n1	-12	-1	2	20	3	.	.	.
O=C(Cn1ncc2c1-c1ccccc1OC2)N1CCN(c2ccccn2)CC1	7	-3	-3	3	5	.	.	.
CC(C)(C)NS(=O)(=O)c1ccc2[nH]c3c(c2c1)CCCCC3	-4	0	-13	63*	-4	67*	1	5
O=[N+]([O-])c1ccc2[nH]c3nc4ccccc4nc3c2c1	15	-1	6	-4	-2	.	.	.
CN(Cc1ccc(Cl)c(Cl)c1)C(=O)c1cccc(S(=O)(=O)N2CCN(Cc3ccccc3)CC2)c1	15	-4	-3	58*	2	28	1	6
Cn1ccc2ccc(C3=CC(=O)C[C@H](c4ccc(F)cc4)C3)cc21	27	-3	7	55*	6	48	-1	-3
COc1cc2c3nnc(-c4ccc(F)cc4)c-3cn(Cc3ccc(F)cc3)c2cc1OC	27	4	6	7	13	.	.	.
COc1ccc(S(=O)(=O)N2CCC(C(=O)NCc3ccc(C)cc3)CC2)cc1	7	1	3	66*	12	55*	2	8
COCCNC(=O)C1(C)CCCN(Cc2cc3ccccc3o2)C1 (stereo not given)	.	.	-4	-3	.	.	.	.
CC(C)n1c(O)c(/C=C2\C=Nc3ccccc32)sc1=Nc1ccccc1	10	1	-4	57*	6	26	0	-13
FC(F)(F)c1cc(C(F)(F)F)c2ccc(N/N=C/c3ccccc3)nc2n1	-12	1	-5	20	-6	.	.	.
COC(=O)c1ccc(OC)c(CSc2nnc(COc3ccc(OC)cc3)o2)c1	3	-1	4	49*	21	45	0	-1
O=C(N/N=C/c1ccc(-c2ccccc2Cl)o1)c1ccccc1	1	-3	-5	4	10	.	.	.
Cc1nc2ccccc2c2oc(C(=O)N3CCN(C4CCCCC4)CC3)cc12	-48	0	-8	87*	7	77*	1	3
SMILES	APJ antagonist	APJ ag	CXCR6 block	EBI2 block	CCR6 antag	EBI2 antag conf	EBI2 agonist	bGal cs
CCOC(=O)C1CCN(C(=O)CSc2ccc(Cl)cc2)CC1	11	-3	7	77*	-13	47	3	7
CCc1cc(C(=O)Nc2cc(S(=O)(=O)N3CCCCC3)ccc2N2CCN(C)CC2)sc1C	.	.	12	18	.	.	.	.
O=C(c1ccc2c(c1)OCO2)N1CCN(S(=O)(=O)c2ccc(Br)cc2Cl)CC1	-5	0	2	52*	8	24	-2	-7
CCOC(=O)N1CCN(C(=O)/C=C/c2ccc(OC)c(OC)c2)CC1	-3	2	9	28	11	.	.	.
O=C1/C(=C\c2cccc(O)c2)SC(=S)N1Cc1ccccc1	18	-3	6	-2	10	.	.	.
CC(=O)Nc1ccc(S(=O)(=O)N2CCN(CC(O)COc3ccc4ccccc4c3)CC2)cc1 (stereo not given)	-24	0	-14	57*	7	24	1	4
COc1ccc(CCn2c(C)ccc2C)cc1OC	9	1	.	.	.	.	.	.
COc1cc2c(cc1[N+](=O)[O-])-c1ccc([N+](=O)[O-])cc1C2=NNC(N)=S	.	.	25	-11	.	.	.	.
Cc1nc(CSc2ccc(Cl)cc2)cc(NCc2ccccc2)n1	5	-1	-4	47*	11	20	0	-1
COc1ccc(-n2c(SCC(=O)NNC(=O)c3ccc(C)cc3)nnc2-c2ccncc2)cc1	5	-2	-9	55*	-1	30	2	3
O=C(NCc1ccccc1Cl)c1ccc2sc([C@H]3C[C@H](O)[C@@H](CO)O3)nc2c1	.	.	-2	3	.	.	.	.
COc1ccc(-c2nc(N)ncc2-c2ccccc2OC)c(O)c1	1	-5	-6	46*	11	15	0	11
O=C(/C=C/c1ccc(F)cc1)N1CCCN(C(=O)/C=C/c2ccc(F)cc2)CC1	-19	-2	2	85*	11	73*	-2	-19
CCOc1ccc(-n2c(-c3ccco3)nc3c(cnn3-c3ccc(C)cc3)c2=O)cc1	-8	-1	10	47*	6	19	1	6
Cc1ccc(CONC(=O)c2ccc(OC(F)F)cc2)cc1	18	0	-4	78*	6	71*	0	8
O=C(/C=C/c1ccc(F)cc1)N1CCN(c2ccccn2)CC1	4	-4	-9	91*	12	81*	1	1
